From ChEMBL document CHEMBL1123743, “Antisecretory activity of human, dog, and rat metabolites of fenoctimine” (J Med Chem, 1987)
Converted amounts (≈) assume the structure as drawn. The source made the active and inactive calls. The rule behind the calls is not given here.

How the values were obtained:
Cavia porcellus = species: Cavia porcellus; assay: Anticholinergic activity was determined in vitro by measuring their effect on the acetylcholine chloride induced contraction of guinea pig ileum; assay type: functional
Method in brief: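 Ileum was isolated from female guinea pigs (200–500 g) killed with CO2. Acetylcholine chloride was added in rising concentrations up to maximal response. Test compound was given 2 min before the agonist, with antagonism assessed against the maximal acetylcholine dose. Full concentration–response curves were run.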

Rattus norvegicus [1] = assay: Antisecretory activity was evaluated in acute gastric fistula of rat after intraperitoneal administration; assay type: functional; conditions: Stomach, ip
Rattus norvegicus [2] = assay: Antisecretory activity was evaluated in acute gastric fistula of rat after peroral administration; assay type: functional; conditions: Stomach, po
Method in brief: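 Female Sprague-Dawley rats (120–160 g), food-deprived ≥18 h, given drug or vehicle (0.5% methocel) orally 1 h before surgery. Under ether anesthesia a flanged polyethylene cannula was placed in the fundic stomach. The first 30-min collection was discarded, then two 1-h samples were taken. Volume was measured and acidity titrated to pH 7 with 0.01 N NaOH. ED50 = dose giving 50% inhibition of total acid output vs controls, by least-squares regression.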

Rattus norvegicus [3] = assay: Antisecretory activity was evaluated in acute gastric fistula of rat after intravenous administration; assay type: functional; conditions: Stomach
Rattus norvegicus [4] = assay: Antisecretory activity was evaluated in acute gastric fistula of rat after administration of 40 mg/kg; I=inactive; assay type: functional, organism-based; design: dose 40 mg/kg; conditions: Stomach

IC50 (Cavia porcellus) | Compound | ED50 (Rattus norvegicus [1]) | ED50 (Rattus norvegicus [2]) | ED50 (Rattus norvegicus [3]) | ED50 (Rattus norvegicus [4])
1.9 µg/mL | CCCCCCCC/N=C\N1CCC(C(c2ccccc2)c2ccc(OC)cc2)CC1.O=C(O)/C=C/C(=O)O (stereo not drawn) | 0.63 mg/kg | 15.7 mg/kg |  | 
0.3 µg/mL | COC(=O)CCCCCCC/N=C/N1CCC(C(c2ccccc2)c2ccccc2)CC1.O=C(O)/C=C/C(=O)O |  | 10.1 mg/kg | 4.7 mg/kg | 
1.2 µg/mL | Cl.O.O=C([O-])CCCCCCC/N=C/N1CCC(C(c2ccccc2)c2ccccc2)CC1.O=C([O-])CCCCCCC/N=C/N1CCC(C(c2ccccc2)c2ccccc2)CC1.[Zn+2] |  |  |  | 
2.2 µg/mL (≈ 5.44 µM) | CC(=O)CCCCCC/N=C/N1CCC(C(c2ccccc2)c2ccccc2)CC1 | 1.5 mg/kg | 10.5 mg/kg |  | 
1.96 µg/mL | CC1(CCCCCC/N=C\N2CCC(C(c3ccccc3)c3ccccc3)CC2)OCCO1.O=C(O)/C=C/C(=O)O | 0.98 mg/kg | 4.8 mg/kg |  | 
0.26 µg/mL (≈ 0.687 µM) | OCCCCCC/N=C/N1CCC(C(c2ccccc2)c2ccccc2)CC1 | 2 mg/kg | 11.2 mg/kg | 4.5 mg/kg | 
1.8 µg/mL (≈ 4.61 µM) | CCCCCCCC/N=C/N1CCC(C(c2ccccc2)c2ccccc2)CC1 [FENOCTIMINE] | 0.6 mg/kg | 3.9 mg/kg | 1.1 mg/kg | 
 | CN/C(=N\CCSCc1nc[nH]c1C)NC#N [CIMETIDINE] |  | 7.6 mg/kg |  | 
1.7 µg/mL (≈ 4.18 µM) | CC(O)CCCCCC/N=C/N1CCC(C(c2ccccc2)c2ccccc2)CC1 (stereo not drawn) |  | 8.9 mg/kg |  | 
0.29 µg/mL (≈ 0.713 µM) | OCCCCCCCC/N=C/N1CCC(C(c2ccccc2)c2ccccc2)CC1 | 0.44 mg/kg | 8.5 mg/kg | 9.7 mg/kg | 
21.9 µg/mL (≈ 78.4 µM) | O=CN1CCC(C(c2ccccc2)c2ccccc2)CC1 |  |  |  | inactive
4.1 µg/mL | C/C(CCCCCC/N=C\N1CCC(C(c2ccccc2)c2ccccc2)CC1)=N\O.O=S(=O)(O)c1ccc2ccccc2c1 | 8.8 mg/kg | 12.5 mg/kg |  | 
0.96 µg/mL | CCCCCCCC/N=C/N1CCC(C(c2ccccc2)c2ccc(O)cc2)CC1.O=S(=O)(O)c1ccc2ccccc2c1 (stereo not drawn) | 3.1 mg/kg | > 40 mg/kg |  | 

Compound | IC50 (Cavia porcellus) | ED50 (Rattus norvegicus [1]) | ED50 (Rattus norvegicus [2]) | ED50 (Rattus norvegicus [3]) | ED50 (Rattus norvegicus [4])
CN1[C@@H]2CC[C@H]1C[C@@H](OC(=O)C(CO)c1ccccc1)C2 (stereo partly drawn) [ATROPINE] | 0.0038 µg/mL (≈ 0.0131 µM) |  | 1.1 mg/kg |  | 
